In article PMC3270116 (Analytical Biochemistry, 2011):
Entries after “also recorded” stand apart in the source; their conditions may differ. Values belong to the compound of their own block, whether it stands above or below them.

Legend:
[1] = target: T1, serine racemase (SR) in PC-12 cells (Rattus norvegicus, UniProt Q76EQ0); assay: CE-LIF measurement of intra-cellular D-Ser production in PC-12 cells; type: cell-based; conditions: for intra-cellular D-Ser production: 36 h, PC-12, n = 3
T1 sequence (Q76EQ0 1-333): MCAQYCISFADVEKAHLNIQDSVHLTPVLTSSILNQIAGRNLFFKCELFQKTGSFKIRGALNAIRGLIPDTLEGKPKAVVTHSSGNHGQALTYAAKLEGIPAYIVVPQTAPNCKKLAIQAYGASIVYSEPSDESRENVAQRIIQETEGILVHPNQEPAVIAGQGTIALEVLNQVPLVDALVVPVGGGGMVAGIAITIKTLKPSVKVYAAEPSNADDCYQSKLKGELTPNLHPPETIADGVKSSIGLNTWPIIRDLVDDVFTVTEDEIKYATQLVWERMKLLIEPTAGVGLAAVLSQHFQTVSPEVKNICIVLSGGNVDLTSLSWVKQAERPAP
Procedure, shortened: (§1)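 PC-12 cells were kept in RPMI-1640 with 10% horse serum and 5% FBS, and 1321N1 cells in DMEM with 10% FBS. […] Pellets were spiked with D-Arg internal standard, ACN-extracted, dried and FITC-labelled. CE-LIF used 0.5 mM HP-β-CD in 80 mM borate, pH 9.3.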

[2] = target: T2, serine racemase (SR) in C6 cells (Rattus norvegicus, UniProt Q76EQ0); assay: CE-LIF measurement of intra-cellular D-Ser production in C6 cells; type: cell-based; conditions: for intra-cellular D-Ser production: 36 h, C6, n = 3
T2 sequence (Q76EQ0 1-333): T1 sequence (Q76EQ0 1-333)
Procedure, shortened: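 C6 cells in DMEM with L-Gln, 10% FBS and 1% penicillin/streptomycin were grown at 37 °C in 5% CO2 to >70% confluence. They were then incubated for 36 h in medium with substrate amino acid (0–20 mM) or inhibitor amino acid (0–8 mM), in triplicate. ACN extracts with D-Arg internal standard were FITC-labelled, then run by CE-LIF in 0.5 mM HP-β-CD/80 mM borate, pH 9.3. D-Ser was quantified by area ratio to FITC-D-Arg.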

[3] = target: T3, serine racemase (SR) in HepG2 cells (Homo sapiens, UniProt Q9GZT4); assay: CE-LIF measurement of intra-cellular D-Ser production in HepG2 cells; type: cell-based; conditions: for intra-cellular D-Ser production: 36 h, HepG2, n = 3
T3 sequence (Q9GZT4 1-340): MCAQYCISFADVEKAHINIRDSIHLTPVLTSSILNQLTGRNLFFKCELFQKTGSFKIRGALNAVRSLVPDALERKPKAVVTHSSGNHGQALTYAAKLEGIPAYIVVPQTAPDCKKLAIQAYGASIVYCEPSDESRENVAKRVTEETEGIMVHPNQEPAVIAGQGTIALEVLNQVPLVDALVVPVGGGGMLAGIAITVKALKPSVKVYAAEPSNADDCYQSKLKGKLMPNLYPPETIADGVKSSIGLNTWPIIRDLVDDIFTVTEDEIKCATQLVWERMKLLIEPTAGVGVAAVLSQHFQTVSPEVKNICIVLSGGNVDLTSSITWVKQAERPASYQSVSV
Procedure, shortened: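 Medium for HepG2 was EMEM with 1% L-Gln, 10% FBS, 1% sodium pyruvate and 1% penicillin/streptomycin. Cells at >70% confluence (37 °C, 5% CO2) were exposed for 36 h to medium with substrate amino acid (0–20 mM) or inhibitor amino acid (0–8 mM), in triplicate. Cell extracts in ACN with D-Arg internal standard were FITC-derivatized. CE-LIF used 0.5 mM HP-β-CD in 80 mM borate, pH 9.3, with D-Ser quantified against FITC-D-Arg.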

[4] = target: T4, serine racemase (SR) in 1321N1 cells (Homo sapiens, UniProt Q9GZT4); assay: CE-LIF measurement of intra-cellular D-Ser production in 1321N1 cells; type: cell-based; conditions: for intra-cellular D-Ser production: 36 h, 1321N1, n = 3
T4 sequence (Q9GZT4 1-340): T3 sequence (Q9GZT4 1-340)
Procedure, shortened: as §1

[5] = test system: SR protein (monomer and dimer) in PC-12 cells; assay: Western blot of SR protein expression in PC-12 cells; type: cell-based, rat; conditions: 36-h treatment; for expression of the SR dimer relative to control: normalized to β-actin, n=2
Procedure, shortened: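 Lysates were BCA-assayed, and 20 μg protein per lane was run on reducing 4–12% SDS-PAGE and moved to PVDF. Blots were blocked in 5% milk, probed with a […] SR antibody, then an HRP secondary, and detected by ECL. Bands were quantified by densitometry, normalised to β-actin, n=2.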

[6] = test system: SR purified from mouse brain; conditions: cited from earlier work
[7] = target: purified recombinant human SR; conditions: cited from earlier work
primary microglia = conditions: LPS 100 ng/ml; cited from earlier work

- intra-cellular D-Ser production ([1]; Gly 0.25 mM in media): 15.91 ± 1.72
- intra-cellular D-Ser production ([1]; Gly 0.50 mM in media): 13.86 ± 2.02
- intra-cellular D-Ser production ([1]; Gly 1.0 mM in media): 11.59 ± 2.43
- intra-cellular D-Ser production ([1]; Gly 2.0 mM in media): 8.30 ± 0.51
- intra-cellular D-Ser production ([1]; Gly 4.0 mM in media): 7.82 ± 0.49
- intra-cellular D-Ser production ([1]; Gly 6.0 mM in media): 4.64 ± 1.36
- intra-cellular D-Ser production ([1]; Gly 8.0 mM in media): 2.72 ± 0.44
- decrease in intra-cellular D-Ser ([1]; PC-12, 6 mM Gly): 77%
- IC50 ([1]; read-out: IC50 for the Gly inhibition of SR, PC-12, 36 h, n = 3): 1.24 ± 0.39 mM
- reduction in intra-cellular D-Ser concentrations ([2]; C6, Gly 0.25 to 8.0 mM added to incubation buffer): 97%
- intra-cellular D-Ser production ([2]; Gly 0.25 mM in media): 3.74 ± 0.12
- intra-cellular D-Ser production ([2]; Gly 0.50 mM in media): 3.49 ± 0.17
- intra-cellular D-Ser production ([2]; Gly 1.0 mM in media): 3.15 ± 0.13
- intra-cellular D-Ser production ([2]; Gly 2.0 mM in media): 1.69 ± 0.14
- intra-cellular D-Ser production ([2]; Gly 4.0 mM in media): 0.51 ± 0.11
- intra-cellular D-Ser production ([2]; Gly 6.0 mM in media): 0.41 ± 0.07
- intra-cellular D-Ser production ([2]; Gly 8.0 mM in media): 0.11 ± 0.07
- intra-cellular D-Ser production ([3]; Gly 0.25 mM in media): 14.96 ± 0.91
- intra-cellular D-Ser production ([3]; Gly 0.50 mM in media): 13.85 ± 0.22
- intra-cellular D-Ser production ([3]; Gly 1.0 mM in media): 10.88 ± 0.17
- intra-cellular D-Ser production ([3]; Gly 2.0 mM in media): 10.77 ± 0.14
- intra-cellular D-Ser production ([3]; Gly 4.0 mM in media): 10.31 ± 0.32
- intra-cellular D-Ser production ([3]; Gly 6.0 mM in media): 8.60 ± 0.12
- intra-cellular D-Ser production ([3]; Gly 8.0 mM in media): 7.78 ± 0.27
- reduction in intra-cellular D-Ser concentrations ([4]; 1321N1, Gly 0.25 to 8.0 mM added to incubation buffer): 35%
- intra-cellular D-Ser production ([4]; Gly 0.25 mM in media): 9.05 ± 2.48
- intra-cellular D-Ser production ([4]; Gly 0.50 mM in media): 8.34 ± 2.16
- intra-cellular D-Ser production ([4]; Gly 1.0 mM in media): 7.38 ± 2.01
- intra-cellular D-Ser production ([4]; Gly 2.0 mM in media): 6.69 ± 1.80
- intra-cellular D-Ser production ([4]; Gly 4.0 mM in media): 6.53 ± 1.98
- intra-cellular D-Ser production ([4]; Gly 6.0 mM in media): 6.32 ± 1.83
- intra-cellular D-Ser production ([4]; Gly 8.0 mM in media): 6.29 ± 1.04
- IC50 ([4]; read-out: IC50 for the Gly inhibition of SR, 1321N1, 36 h, n = 3): 0.68 ± 0.15 mM
Compound: NCC(=O)O [Gly, glycine]
- SR dimer or SR monomer expression relative to control ([5]; PC-12, Gly 6 mM): neither of these treatments produced a significant change; also recorded: without causing a significant change
- reduction in the D-Ser production ([6]; 2 mM Gly in incubation media): 80%
- Ki ([6]; competitive inhibitor): 0.15 mM
- Ki [7]: 0.37 mM

- EC50 [1]: 5.41 ± 0.76 mM
- intra-cellular D-Ser production ([1]; L-Ser 2 mM in media): 16.48 ± 1.72
- intra-cellular D-Ser production ([1]; L-Ser 4 mM in media): 21.97 ± 2.48
- intra-cellular D-Ser production ([1]; L-Ser 6 mM in media): 29.51 ± 4.93
- intra-cellular D-Ser production ([1]; L-Ser 8 mM in media): 31.46 ± 0.07
- intra-cellular D-Ser production ([1]; L-Ser 10 mM in media): 36.49 ± 1.64
- intra-cellular D-Ser production ([1]; L-Ser 15 mM in media): 38.01 ± 0.50
- intra-cellular D-Ser production ([1]; L-Ser 20 mM in media): 39.13 ± 0.36
- EC50 [2]: 9.37 ± 0.17 mM
- increase in intra-cellular D-Ser levels ([2]; C6, L-Ser 2.0 to 20.0 mM added to incubation buffer): 533%
- intra-cellular D-Ser production ([2]; L-Ser 2 mM in media): 2.91 ± 0.17
- intra-cellular D-Ser production ([2]; L-Ser 4 mM in media): 3.05 ± 0.08
- intra-cellular D-Ser production ([2]; L-Ser 6 mM in media): 3.60 ± 0.14
- intra-cellular D-Ser production ([2]; L-Ser 8 mM in media): 7.17 ± 0.27
- intra-cellular D-Ser production ([2]; L-Ser 10 mM in media): 10.63 ± 0.45
- intra-cellular D-Ser production ([2]; L-Ser 15 mM in media): 15.64 ± 0.10
- intra-cellular D-Ser production ([2]; L-Ser 20 mM in media): 16.07 ± 0.16
- EC50 [3]: 7.87 ± 2.09 mM
- increase in intra-cellular D-Ser levels ([3]; HepG2, L-Ser 2.0 to 20.0 mM added to incubation buffer): 50%
- intra-cellular D-Ser production ([3]; L-Ser 2 mM in media): 15.48 ± 0.26
- intra-cellular D-Ser production ([3]; L-Ser 4 mM in media): 16.21 ± 0.21
- intra-cellular D-Ser production ([3]; L-Ser 6 mM in media): 17.53 ± 1.70
- intra-cellular D-Ser production ([3]; L-Ser 8 mM in media): 18.50 ± 1.48
- intra-cellular D-Ser production ([3]; L-Ser 10 mM in media): 20.10 ± 0.50
- intra-cellular D-Ser production ([3]; L-Ser 15 mM in media): 21.81 ± 0.35
- intra-cellular D-Ser production ([3]; L-Ser 20 mM in media): 26.28 ± 0.25
- EC50 [4]: 9.16 ± 0.27 mM
- intra-cellular D-Ser production ([4]; L-Ser 2 mM in media): 8.13 ± 0.14
- intra-cellular D-Ser production ([4]; L-Ser 4 mM in media): 9.26 ± 1.00
- intra-cellular D-Ser production ([4]; L-Ser 6 mM in media): 9.46 ± 0.87
- intra-cellular D-Ser production ([4]; L-Ser 8 mM in media): 9.54 ± 0.82
- intra-cellular D-Ser production ([4]; L-Ser 10 mM in media): 19.57 ± 0.77
- intra-cellular D-Ser production ([4]; L-Ser 15 mM in media): 21.94 ± 0.18
- intra-cellular D-Ser production ([4]; L-Ser 20 mM in media): 22.31 ± 1.27
Compound: N[C@@H](CO)C(=O)O [L-Ser, L-serine]
- SR dimer or SR monomer expression relative to control ([5]; PC-12, L-Ser 10 mM): neither of these treatments produced a significant change; also recorded: without causing a significant change
- Km ([6]; read-out: Km for L-Ser): 18 mM
- Km ([7]; read-out: Km for L-Ser): 4 mM

Compound: lipopolysaccharide [LPS]
- increase in intra-cellular D-Ser concentration ([1]; PC-12, LPS 10 ng/ml in incubation media): 2.5 fold
- increase in intra-cellular D-Ser concentration ([1]; PC-12, LPS 100 ng/ml in incubation media): 3.5 fold
- expression of the SR dimer relative to control ([5]; PC-12, LPS 10 ng/ml): 1.2 fold
- expression of the SR dimer relative to control ([5]; PC-12, LPS 100 ng/ml): 1.6 fold
- D-Ser levels in the incubation media (primary microglia): increased
- expression of the dimeric form of SR (primary microglia): increased
